# Measured values reported in ChEMBL document CHEMBL4373711, “Development of 3,5-Dinitrophenyl-Containing 1,2,4-Triazoles and Their Trifluoromethyl Analogues as Highly Efficient Antitubercular Agents Inhibiting Decaprenylphosphoryl-β-d-ribofuranose 2'-Oxidase” (J Med Chem, 2019).
# Active and inactive are the calls of the source. The calls are words filed in the database; no cut-off is given here.
# Assays:
# Aspergillus flavus = assay: Antifungal activity against Aspergillus flavus CCM 8363 at highest concentration measured after 24 to 48 hrs by alamar blue dye based broth microdilution assay; type: functional, organism-based
# Pseudomonas aeruginosa = assay: Antibacterial activity against Pseudomonas aeruginosa ATCC 27853 CCM 3955 at highest concentration measured after 24 to 48 hrs by alamar blue dye based broth microdilution assay; type: functional, organism-based
# Candida parapsilosis = assay: Antifungal activity against Candida parapsilosis ATCC 22019 CCM 8260 at highest concentration measured after 24 to 48 hrs by alamar blue dye based broth microdilution assay; type: functional, organism-based
# Pichia kudriavzevii = assay: Antifungal activity against Candida krusei ATCC 6258 CCM8271 at highest concentration measured after 24 to 48 hrs by alamar blue dye based broth microdilution assay; type: functional, organism-based
# Mycobacterium kansasii [1] = assay: Antimycobacterial activity against Mycobacterium kansasii 6509/96 after 14 days; type: functional; conditions: 6509/96, 336 h
# Method in brief: (§1)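 Microdilution in Šula's semisynthetic medium; compounds in DMSO at 32–0.03 µM. Inoculum from 1.0 McFarland suspension diluted 10-4. […] Isoniazid and rifampicin as reference drugs.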
# Klebsiella pneumoniae = assay: Antibacterial activity against Klebsiella pneumoniae at highest concentration measured after 24 to 48 hrs by alamar blue dye based broth microdilution assay; type: functional, organism-based
# [2] = system: Trichophyton interdigitale; assay: Antifungal activity against Trichophyton interdigitale ATCC 9533 CCM 8377 at highest concentration measured after 72 to 120 hrs by alamar blue dye based broth microdilution assay; type: functional
# Aspergillus fumigatus = assay: Antifungal activity against Aspergillus fumigatus ATCC 204305 at highest concentration measured after 24 to 48 hrs by alamar blue dye based broth microdilution assay; type: functional, organism-based
# [3] = system: Staphylococcus epidermidis; assay: Antibacterial activity against Staphylococcus epidermidis at highest concentration measured after 24 to 48 hrs by alamar blue dye based broth microdilution assay; type: functional, organism-based
# Escherichia coli = assay: Antibacterial activity against Escherichia coli ATCC 25922 CCM 3954 at highest concentration measured after 24 to 48 hrs by alamar blue dye based broth microdilution assay; type: functional, organism-based
# [4] = system: Mycobacterium tuberculosis; assay: Antimycobacterial activity against Mycobacterium tuberculosis H37Rv CNCTC My 331/88 after 21 days; type: functional; conditions: H37Rv CNCTC My 331/88, 504 h
# Method in brief: (§2)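 M. tuberculosis strains (H37Rv and clinical MDR/XDR isolates) tested by microdilution in Šula's semisynthetic medium. Compounds were dissolved in DMSO and tested at 32 to 0.03 µM in twofold steps. Inoculum was a 1.0 McFarland suspension diluted 10-3. Plates were incubated at 37 °C and read at 14 and 21 days.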
# Lichtheimia corymbifera = assay: Antifungal activity against Lichtheimia corymbifera CCM 8077 at highest concentration measured after 24 to 48 hrs by alamar blue dye based broth microdilution assay; type: functional, organism-based
# Staphylococcus aureus [5] = assay: Antibacterial activity against Staphylococcus aureus subsp. aureus ATCC 29213 CCM 4223 at highest concentration measured after 24 to 48 hrs by alamar blue dye based broth microdilution assay; type: functional, organism-based
# Mycobacterium kansasii [6] = assay: Antimycobacterial activity against Mycobacterium kansasii 6509/96 after 21 days; type: functional; conditions: 6509/96, 504 h; method in brief: as §1
# Mycobacterium kansasii [7] = assay: Antimycobacterial activity against Mycobacterium kansasii CNCTC My 235/80 after 21 days; type: functional; conditions: CNCTC My 235/80, 504 h; method in brief: as §1
# Mycobacterium avium [8] = assay: Antimycobacterial activity against Mycobacterium avium CNCTC My 330/88 after 14 days; type: functional; conditions: CNCTC My 330/88, 336 h
# Method in brief: (§3)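 M. avium was tested by microdilution in Šula's semisynthetic medium, with compounds dissolved in DMSO and serially diluted from 1000 down to 1. Inoculum was a 1.0 McFarland suspension diluted 10-5. Plates were incubated at 37 °C and read at 14 and 21 days. […] Isoniazid and rifampicin served as standards.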
# Mycobacterium kansasii [9] = assay: Antimycobacterial activity against Mycobacterium kansasii 6509/96 after 7 days; type: functional; conditions: 6509/96, 168 h; method in brief: as §1
# Candida tropicalis = assay: Antifungal activity against Candida tropicalis ATCC 750 CCM 8264 at highest concentration measured after 24 to 48 hrs by alamar blue dye based broth microdilution assay; type: functional, organism-based
# Candida albicans = assay: Antifungal activity against Candida albicans ATCC 24433 CCM 8320 at highest concentration measured after 24 to 48 hrs by alamar blue dye based broth microdilution assay; type: functional, organism-based
# Serratia marcescens = assay: Antibacterial activity against Serratia marcescens at highest concentration measured after 24 to 48 hrs by alamar blue dye based broth microdilution assay; type: functional, organism-based
# Mycobacterium kansasii [10] = assay: Antimycobacterial activity against Mycobacterium kansasii CNCTC My 235/80 after 7 days; type: functional; conditions: CNCTC My 235/80, 168 h; method in brief: as §1
# Mycobacterium kansasii [11] = assay: Antimycobacterial activity against Mycobacterium kansasii CNCTC My 235/80 after 14 days; type: functional; conditions: CNCTC My 235/80, 336 h; method in brief: as §1
# Staphylococcus aureus [12] = assay: Antibacterial activity against methicillin-resistant Staphylococcus aureus subsp. aureus ATCC 43300 CCM 4750 at highest concentration measured after 24 to 48 hrs by alamar blue dye based broth microdilution assay; type: functional, organism-based
# [13] = system: Mycobacterium tuberculosis; assay: Antimycobacterial activity against Mycobacterium tuberculosis H37Rv CNCTC My 331/88 after 14 days; type: functional; conditions: H37Rv CNCTC My 331/88, 336 h; method in brief: as §2
# Enterococcus faecalis = assay: Antibacterial activity against Enterococcus faecalis ATCC 29212 CCM 4224 at highest concentration measured after 24 to 48 hrs by alamar blue dye based broth microdilution assay; type: functional, organism-based
# Mycobacterium avium [14] = assay: Antimycobacterial activity against Mycobacterium avium CNCTC My 330/88 after 21 days; type: functional; conditions: CNCTC My 330/88, 504 h; method in brief: as §3
SMILES,Activity (Aspergillus flavus),Activity (Pseudomonas aeruginosa),Activity (Candida parapsilosis),Activity (Pichia kudriavzevii),MIC99 (Mycobacterium kansasii [1]),Activity (Klebsiella pneumoniae),Activity [2],Activity (Aspergillus fumigatus),Activity [3],Activity (Escherichia coli),MIC99 [4],Activity (Lichtheimia corymbifera),Activity (Staphylococcus aureus [5]),MIC99 (Mycobacterium kansasii [6]),MIC99 (Mycobacterium kansasii [7]),MIC99 (Mycobacterium avium [8]),MIC99 (Mycobacterium kansasii [9]),Activity (Candida tropicalis),Activity (Candida albicans),Activity (Serratia marcescens),other results
COc1ccc(-c2nnc(SCc3cc([N+](=O)[O-])cc(C(F)(F)F)c3)n2Cc2ccccc2)cc1,inactive,inactive,inactive,inactive,> 32 µM,inactive,inactive,inactive,inactive,inactive,> 32 µM,inactive,inactive,> 32 µM,> 32 µM,250 µM,> 32 µM,inactive,inactive,inactive,MIC99 (Mycobacterium kansasii [10]): 32 µM; MIC99 (Mycobacterium kansasii [11]): > 32 µM; Activity (Staphylococcus aureus [12]): inactive; MIC99 [13]: 32 µM; Activity (Enterococcus faecalis): inactive; MIC99 (Mycobacterium avium [14]): 250 µM
O=[N+]([O-])c1cc(Cn2c(SCc3ccc(Cl)c(Cl)c3)nnc2-c2ccccc2)cc([N+](=O)[O-])c1,inactive,inactive,inactive,inactive,16 µM,inactive,inactive,inactive,inactive,inactive,16 µM,inactive,inactive,16 µM,16 µM,250 µM,8 µM,inactive,inactive,inactive,MIC99 (Mycobacterium kansasii [10]): 4 µM; MIC99 (Mycobacterium kansasii [11]): 8 µM; Activity (Staphylococcus aureus [12]): inactive; MIC99 [13]: 8 µM; Activity (Enterococcus faecalis): inactive; MIC99 (Mycobacterium avium [14]): 250 µM
COc1ccc(-c2nnc(SCc3cc([N+](=O)[O-])cc([N+](=O)[O-])c3)n2Cc2ccccc2)cc1,inactive,inactive,inactive,inactive,8 µM,inactive,inactive,inactive,inactive,inactive,4 µM,inactive,inactive,8 µM,8 µM,250 µM,8 µM,inactive,inactive,inactive,MIC99 (Mycobacterium kansasii [10]): 4 µM; MIC99 (Mycobacterium kansasii [11]): 8 µM; Activity (Staphylococcus aureus [12]): inactive; MIC99 [13]: 4 µM; Activity (Enterococcus faecalis): inactive; MIC99 (Mycobacterium avium [14]): 250 µM
